Experimental data as given in ChEMBL document CHEMBL1134584 (J Med Chem, 2001).

Legend:
[1] = molecular target: T1, Somatostatin receptor type 3 (Homo sapiens, UniProt P32745); experiment: Inhibition of [125 I -Tyr]SRIF-14 binding to membranes isolated from CHO-K1 cells expressing cloned human SRIF receptor (sst-3) subtype; assay type: cell membranes
[2] = molecular target: T1, Somatostatin receptor type 3; experiment: Inhibitory concentration required to inhibit SRIF-14 induced reduction of cAMP in CHO-K1 cells expressing the human sst3 receptor.; assay type: functional, cell-based
[3] = molecular target: T2, Somatostatin receptor type 2 (Homo sapiens, UniProt P30874); experiment: Inhibition of [125 I -Tyr]SRIF-14 binding to membranes isolated from CHO-K1 cells expressing cloned human SRIF receptor (sst-2) subtype; assay type: cell membranes
[4] = molecular target: Somatostatin receptor type 1 (Homo sapiens, UniProt P30872); experiment: Inhibition of [125 I -Tyr]SRIF-14 binding to membranes isolated from CHO-K1 cells expressing cloned human SRIF receptor (sst-1) subtype; assay type: cell membranes
[5] = molecular target: Somatostatin receptor type 5 (Homo sapiens, UniProt P35346); experiment: Inhibition of [125 I -Tyr]SRIF-14 binding to membranes isolated from CHO-K1 cells expressing cloned human SRIF receptor (sst-5) subtype; assay type: cell membranes
[6] = molecular target: Somatostatin receptor type 4 (Homo sapiens, UniProt P31391); experiment: Inhibition of [125 I -Tyr]SRIF-14 binding to membranes isolated from CHO-K1 cells expressing cloned human SRIF receptor (sst-4) subtype; assay type: cell membranes
[7] = molecular target: T2, Somatostatin receptor type 2; experiment: Inhibition of [125 I -Tyr]SRIF-14 binding to membranes isolated from CHO-K1 cells expressing each of the cloned human SRIF receptor (sst-2) subtypes; assay type: cell membranes
How it was run: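 Stable CHO-K1 clones transfected with human receptor cDNA in pCMV5. Membranes prepared from these cells, 10-20 µg protein/well, incubated with 0.05-0.1 nM [125I-Tyr11]SRIF-14 in 50 mM HEPES pH 7.4, 0.2% BSA, 5 mM MgCl2 plus protease inhibitors, 50-90 min at 37 °C depending on subtype. GF/C filtration, then counting. Nonspecific binding defined with 0.1 µM SRIF-14. Ki obtained by nonlinear regression.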

Sequence of Somatostatin receptor type 4 (P31391 whole entry): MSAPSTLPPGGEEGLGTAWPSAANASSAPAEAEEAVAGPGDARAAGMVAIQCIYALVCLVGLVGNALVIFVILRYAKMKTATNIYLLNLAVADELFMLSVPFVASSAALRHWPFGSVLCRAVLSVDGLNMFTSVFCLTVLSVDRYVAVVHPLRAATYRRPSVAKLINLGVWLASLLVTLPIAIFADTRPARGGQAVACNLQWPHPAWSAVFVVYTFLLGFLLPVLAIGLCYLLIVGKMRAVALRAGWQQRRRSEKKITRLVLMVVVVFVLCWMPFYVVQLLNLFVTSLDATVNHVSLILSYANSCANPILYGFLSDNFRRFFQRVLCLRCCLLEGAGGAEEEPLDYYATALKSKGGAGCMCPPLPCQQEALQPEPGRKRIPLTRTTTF
Sequence of Somatostatin receptor type 1 (P30872 whole entry): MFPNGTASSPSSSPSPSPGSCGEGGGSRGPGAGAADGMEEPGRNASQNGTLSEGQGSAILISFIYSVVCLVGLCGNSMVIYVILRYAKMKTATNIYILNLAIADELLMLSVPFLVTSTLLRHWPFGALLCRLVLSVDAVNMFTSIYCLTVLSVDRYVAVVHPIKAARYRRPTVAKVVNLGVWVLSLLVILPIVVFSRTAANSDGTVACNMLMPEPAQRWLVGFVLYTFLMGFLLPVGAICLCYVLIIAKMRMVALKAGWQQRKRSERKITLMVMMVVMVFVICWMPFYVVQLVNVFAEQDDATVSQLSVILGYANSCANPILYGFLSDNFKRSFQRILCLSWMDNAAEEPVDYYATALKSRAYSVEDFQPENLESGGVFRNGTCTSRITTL
T2 sequence (P30874 whole entry): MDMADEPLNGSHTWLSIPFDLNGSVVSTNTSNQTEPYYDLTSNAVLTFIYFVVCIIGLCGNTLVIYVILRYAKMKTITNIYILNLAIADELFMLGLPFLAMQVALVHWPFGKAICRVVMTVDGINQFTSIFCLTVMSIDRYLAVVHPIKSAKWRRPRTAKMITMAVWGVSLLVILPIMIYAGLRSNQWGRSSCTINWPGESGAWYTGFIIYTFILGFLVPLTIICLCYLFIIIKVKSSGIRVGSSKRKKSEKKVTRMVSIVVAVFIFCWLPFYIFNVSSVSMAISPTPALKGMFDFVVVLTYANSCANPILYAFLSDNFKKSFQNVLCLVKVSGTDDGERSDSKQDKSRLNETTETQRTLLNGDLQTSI
T1 sequence (P32745 whole entry): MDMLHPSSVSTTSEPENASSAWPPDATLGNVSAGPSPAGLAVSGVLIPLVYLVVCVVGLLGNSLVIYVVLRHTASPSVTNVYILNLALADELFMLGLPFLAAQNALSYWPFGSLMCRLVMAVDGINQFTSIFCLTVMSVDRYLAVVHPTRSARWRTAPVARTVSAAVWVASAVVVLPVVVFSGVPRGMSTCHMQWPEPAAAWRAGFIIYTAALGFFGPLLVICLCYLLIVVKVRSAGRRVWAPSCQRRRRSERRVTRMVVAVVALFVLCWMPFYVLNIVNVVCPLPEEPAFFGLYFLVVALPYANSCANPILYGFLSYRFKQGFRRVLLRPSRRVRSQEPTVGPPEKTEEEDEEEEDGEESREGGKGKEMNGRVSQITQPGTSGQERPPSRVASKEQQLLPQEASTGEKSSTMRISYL
Sequence of Somatostatin receptor type 5 (P35346 whole entry): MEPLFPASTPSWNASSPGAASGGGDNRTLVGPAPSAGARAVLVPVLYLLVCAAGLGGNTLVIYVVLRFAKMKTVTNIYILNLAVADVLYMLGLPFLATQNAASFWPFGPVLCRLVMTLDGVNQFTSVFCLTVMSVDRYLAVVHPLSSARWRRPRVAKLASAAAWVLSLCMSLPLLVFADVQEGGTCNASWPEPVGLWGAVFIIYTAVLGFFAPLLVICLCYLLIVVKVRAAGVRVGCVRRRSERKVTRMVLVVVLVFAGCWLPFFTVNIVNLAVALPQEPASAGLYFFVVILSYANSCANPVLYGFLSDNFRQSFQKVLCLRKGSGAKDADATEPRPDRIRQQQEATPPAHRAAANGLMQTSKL

SMILES: CCCCC1(CCCC)NC(c2nc(-c3ccccc3)c[nH]2)Cc2c1[nH]c1ccc(Cl)cc21 (centres undefined)
- Ki [1]: 3.4 nM
- IC50 [2]: 43 nM

SMILES: CCCCCC1(CCCCC)N[C@H](c2nc(-c3ccccc3)c[nH]2)Cc2c1[nH]c1ccccc21
- Ki [3]: > 10000 nM
- Ki [4]: > 10000 nM
- Ki [5]: > 10000 nM
- Ki [1]: 0.92 nM
- Ki [6]: > 10000 nM
- IC50 [2]: 0.84 nM

SMILES: CC1(C2CCCCC2)N[C@H](c2nc(-c3ccccc3)c[nH]2)Cc2c1[nH]c1ccccc21 (some centres undefined)
- Ki [3]: > 10000 nM
- Ki [4]: 4400 nM
- Ki [5]: > 10000 nM
- Ki [1]: 0.9 nM
- Ki [6]: > 10000 nM
- IC50 [2]: 5.4 nM

SMILES: c1ccc(-c2c[nH]c(-c3cc4c([nH]c5ccccc54)c(C4CCCCC4)n3)n2)cc1
- Ki [1]: 750 nM

SMILES: CCCCC1(CCCC)N[C@@H](c2nc(-c3ccccc3)c[nH]2)Cc2c1[nH]c1ccccc21
- Ki [3]: > 10000 nM
- Ki [4]: 3700 nM
- Ki [5]: 2200 nM
- Ki [1]: 0.64 nM
- Ki [6]: 7100 nM
- IC50 [2]: 2.7 nM

SMILES: CN(C)c1ccc(C2N[C@H](c3nc(-c4ccccc4)c[nH]3)Cc3c2[nH]c2ccccc32)cc1 (some centres undefined)
- Ki [1]: 33 nM

SMILES: CCCCCCC1(CCCCCC)N[C@H](c2nc(-c3ccccc3)c[nH]2)Cc2c1[nH]c1ccccc21
- Ki [1]: 28 nM

SMILES: CCCCCC1N[C@H](c2nc(-c3ccccc3)c[nH]2)Cc2c1[nH]c1ccccc21 (some centres undefined)
- Ki [1]: 11 nM

SMILES: COc1ccc(C2N[C@H](c3nc(-c4ccccc4)c[nH]3)Cc3c2[nH]c2ccccc32)cc1 (some centres undefined)
- Ki [1]: 60 nM

SMILES: C[C@@H](c1c[nH]c2ccccc12)[C@@H](NC(=O)N1CCC(n2c(=O)[nH]c3ccccc32)CC1)C(=O)N[C@@H](CCCCN)C(=O)OC(C)(C)C
- Ki [7]: 0.01 nM

SMILES: CCCCC1(CCCC)N[C@H](c2nc(-c3ccccc3)c(-c3ccccc3)[nH]2)Cc2c1[nH]c1ccccc21
- Ki [1]: 5500 nM

SMILES: CCCCC1(CCCC)N[C@H](c2nc(-c3ccccc3)c[nH]2)Cc2c1[nH]c1ccccc21 [listing 1 of 2 here]
- Ki [3]: > 10000 nM
- Ki [4]: > 10000 nM
- Ki [5]: 3700 nM
- Ki [1]: 3.4 nM
- Ki [6]: 9800 nM
- IC50 [2]: 6.8 nM

SMILES: c1ccc(-c2c[nH]c([C@@H]3Cc4c([nH]c5ccccc45)C4(Cc5ccccc5C4)N3)n2)cc1
- Ki [1]: 13 nM

SMILES: O=[N+]([O-])c1ccccc1C1N[C@H](c2nc(-c3ccccc3)c[nH]2)Cc2c1[nH]c1ccccc21 (some centres undefined)
- Ki [1]: 200 nM

SMILES: CCCCC1(CCCC)N[C@@H](c2nc(-c3ccccc3)cs2)Cc2c1[nH]c1ccccc21
- Ki [1]: 3800 nM

SMILES: CCCCC1(CCCC)NC(c2nc(-c3ccccc3)c[nH]2)Cc2c1[nH]c1ccc(OCc3ccccc3)cc21 (centres undefined)
- Ki [1]: 17 nM

SMILES: c1ccc(-c2c[nH]c(C3Cc4c([nH]c5ccccc45)C(C4CCCCC4)N3)n2)cc1 (centres undefined)
- Ki [3]: > 10000 nM
- Ki [4]: 1800 nM
- Ki [5]: > 10000 nM
- Ki [6]: > 10000 nM

SMILES: CCC1(CC)N[C@H](c2nc(-c3ccccc3)c[nH]2)Cc2c1[nH]c1ccccc21
- Ki [1]: 11 nM

SMILES: c1ccc(-c2c[nH]c([C@@H]3Cc4c([nH]c5ccccc45)C4(N3)C3CC5CC(C3)CC4C5)n2)cc1 (some centres undefined)
- Ki [1]: 84 nM

SMILES: CCCCC1(CCCC)N[C@H](c2nc(-c3ccccc3)c[nH]2)Cc2c1[nH]c1ccccc21 [listing 2 of 2 here]
- Ki [1]: 0.79 nM

SMILES: CCCCCC1(CCCCC)NC(c2nc(-c3ccccc3)c[nH]2)Cc2c1[nH]c1ccc(C)cc21 (centres undefined)
- Ki [1]: 6.9 nM
- IC50 [2]: 450 nM

SMILES: CC(=O)N1CCC2(CC1)N[C@@H](c1nc(-c3ccccc3)c[nH]1)Cc1c2[nH]c2ccccc12
- Ki [1]: 71 nM

SMILES: CCCCC1(CCCC)N[C@@H](c2nc(-c3ccccc3)c[nH]2)Cc2c1sc1ccccc21
- Ki [1]: 430 nM

SMILES: c1ccc(-c2c[nH]c([C@@H]3Cc4c([nH]c5ccccc45)C(c4ccncc4)N3)n2)cc1 (some centres undefined)
- Ki [1]: 320 nM
